How the values were obtained:
[1] = Inhibition of Escherichia coli PDHC-E1 expressed in Escherichia coli TB1 using 2,6-dichlorophenolindophenol as substrate after 3 mins
How it was run: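 MBP-fusion enzyme was expressed in E. coli TB1 grown in LB with 2% glucose and ampicillin at 37 °C to A600 0.6–0.8, then induced with 0.5 mM IPTG for 7 h at 25 °C. Protein was purified by MBP affinity to >95% purity and quantified by Bradford. The assay buffer was 50 mM K3PO4 pH 7.2 with 2.0 mM pyruvate substrate and 0.8 mM 2,6-DCIP. Enzyme and inhibitor were preincubated 3 min at 37 °C, and then ThDP was added to start the reaction. DCIP reduction was read at 600 nm. IC50 was obtained by fitting initial rates against varied inhibitor concentration to the Hill equation.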

Alternaria alternata = experiment: Antifungal activity against Alternaria alternata Keissler assessed as inhibition of mycelium growth at 100 ug/ml after 48 hrs; type: functional; settings: read-out: GI
How it was run: (§1)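 Poisoned-agar mycelial growth test. Compound mixed into medium and poured into dishes. Once solidified, plates were inoculated with a 5 mm mycelium disk, inverted and incubated at 28 °C for 48 h. Medium without sample served as blank. Mycelial elongation radius was measured in triplicate. Inhibition (%) = [(C − T)/C] × 100, where C and T are the mean mycelial diameters of the blank and the treated plates.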

Fusarium graminearum = experiment: Antifungal activity against Gibberella zeae assessed as inhibition of mycelium growth at 100 ug/ml after 48 hrs; type: functional; settings: read-out: GI
How it was run: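 Poisoned-medium plate test: compound mixed into molten medium and poured into dishes; once set, each plate was seeded with a 5 mm mycelium disk, inverted, and held at 28 °C for 48 h. The blank control was medium without sample, and tests were run in triplicate. Mycelial diameter was measured, and inhibition was taken as I = [(C − T)/C] × 100%, with C the mean blank diameter and T the mean treated diameter.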

Alternaria solani = experiment: Antifungal activity against Alternaria solani assessed as inhibition of mycelium growth at 100 ug/ml after 48 hrs; type: functional; settings: read-out: GI; how it was run: as §1
Rhizoctonia solani = experiment: Antifungal activity against Rhizoctonia solani assessed as inhibition of mycelium growth at 100 ug/ml after 48 hrs; type: functional; settings: read-out: GI; how it was run: as §1
[2] = Antifungal activity against Colletotrichum orbiculare assessed as inhibition of mycelium growth at 100 ug/ml after 48 hrs; type: functional; how it was run: as §1
Botrytis cinerea = experiment: Antifungal activity against Botryotinia fuckeliana assessed as inhibition of mycelium growth at 100 ug/ml after 48 hrs; type: functional; settings: read-out: GI; how it was run: as §1

Row | Structure (SMILES) | IC50 [1] | inhibition of growth at 100 µg/mL (Alternaria alternata) | inhibition of growth at 100 µg/mL (Fusarium graminearum) | inhibition of growth at 100 µg/mL (Alternaria solani) | inhibition of growth at 100 µg/mL (Rhizoctonia solani) | growth inhibition (GI) [2] | inhibition of growth at 100 µg/mL (Botrytis cinerea)
1 | Cc1ncc(Cn2cc(COc3ccc(F)cc3Cl)nn2)c(N)n1 | 43.3 µM |  |  |  |  |  | 
2 | Cc1ncc(Cn2cc(COc3ccc(Cl)cc3)nn2)c(N)n1 | 26.4 µM | 52% | 51% | 44% | 23% | 50% | 73%
3 | CCOC(=O)c1ccc(OCc2cn(Cc3cnc(C)nc3N)nn2)cc1 | 28.8 µM |  |  |  |  |  | 
4 | Cc1ncc(Cn2cc(COc3ccc([N+](=O)[O-])cc3Cl)nn2)c(N)n1 |  | 36% | 0% | 20% | 31% | 57% | 44%
5 | Cc1ncc(Cn2nnc(COc3ccc([N+](=O)[O-])cc3)c2I)c(N)n1 | 5.33 µM | 59% | 68% | 66% | 97% | 35% | 84%
6 | Cc1ncc(Cn2cc(COc3cccc(C(F)(F)F)c3)nn2)c(N)n1 | 32.7 µM |  |  |  |  |  | 
7 | Cc1ncc(Cn2cc(COc3ccccc3[N+](=O)[O-])nn2)c(N)n1 | 36.3 µM |  |  |  |  |  | 
8 | Cc1ncc(Cn2nnc(COc3ccccc3)c2I)c(N)n1 | 19.6 µM | 23% | 59% | 57% | 96% | 45% | 88%
9 | CC1COC(Cn2cncn2)(c2ccc(Oc3ccc(Cl)cc3)cc2Cl)O1 (configuration not stated) [DIFENOCONAZOLE] |  | 100% | 98% | 100% | 100% | 97% | 96%
10 | COc1ccc(OCc2cn(Cc3cnc(C)nc3N)nn2)cc1 | 81.6 µM |  |  |  |  |  | 
11 | COC(=O)Cc1ccc(OCc2cn(Cc3cnc(C)nc3N)nn2)cc1 | 102 µM |  |  |  |  |  | 
12 | Cc1ccc(Cl)c(OCc2cn(Cc3cnc(C)nc3N)nn2)c1 | 29 µM |  |  |  |  |  | 
13 | Cc1ncc(Cn2cc(COc3ccc(C(=O)O)cc3)nn2)c(N)n1 |  | 57% | 21% | 33% | 0% | 42% | 67%
14 | Cc1ncc(Cn2cc(COc3ccc([N+](=O)[O-])cc3)nn2)c(N)n1 |  | 33% | 0% | 24% | 24% | 43% | 37%
15 | Cc1ncc(Cn2cc(COc3ccc(Cl)cc3Cl)nn2)c(N)n1 | 18.7 µM |  |  |  |  |  | 
16 | Cc1ncc(Cn2cc(COc3ccc(Cl)c(C)c3)nn2)c(N)n1 | 26.2 µM |  |  |  |  |  | 
17 | Cc1ncc(Cn2cc(COc3ccc([N+](=O)[O-])cc3[N+](=O)[O-])nn2)c(N)n1 | 11.3 µM | 0% | 48% | 0% | 0% | 42% | 54%
18 | Cc1ncc(Cn2cc(COc3ccccc3)nn2)c(N)n1 |  | 43% | 0% | 25% | 0% | 40% | 53%
